According to ChEMBL document CHEMBL1165965, “Synthesis and structure-activity relationships of 1,2,3,4-tetrahydropyrido[2,3-b]pyrazines as potent and selective inhibitors of the anaplastic lymphoma kinase” (Bioorg Med Chem, 2010):

What was measured:
[1] = target: T1, Tyrosine-protein kinase Tec (Homo sapiens) (UniProt P42680); assay: Inhibition of TEC at 1 uM
T1 sequence (whole entry): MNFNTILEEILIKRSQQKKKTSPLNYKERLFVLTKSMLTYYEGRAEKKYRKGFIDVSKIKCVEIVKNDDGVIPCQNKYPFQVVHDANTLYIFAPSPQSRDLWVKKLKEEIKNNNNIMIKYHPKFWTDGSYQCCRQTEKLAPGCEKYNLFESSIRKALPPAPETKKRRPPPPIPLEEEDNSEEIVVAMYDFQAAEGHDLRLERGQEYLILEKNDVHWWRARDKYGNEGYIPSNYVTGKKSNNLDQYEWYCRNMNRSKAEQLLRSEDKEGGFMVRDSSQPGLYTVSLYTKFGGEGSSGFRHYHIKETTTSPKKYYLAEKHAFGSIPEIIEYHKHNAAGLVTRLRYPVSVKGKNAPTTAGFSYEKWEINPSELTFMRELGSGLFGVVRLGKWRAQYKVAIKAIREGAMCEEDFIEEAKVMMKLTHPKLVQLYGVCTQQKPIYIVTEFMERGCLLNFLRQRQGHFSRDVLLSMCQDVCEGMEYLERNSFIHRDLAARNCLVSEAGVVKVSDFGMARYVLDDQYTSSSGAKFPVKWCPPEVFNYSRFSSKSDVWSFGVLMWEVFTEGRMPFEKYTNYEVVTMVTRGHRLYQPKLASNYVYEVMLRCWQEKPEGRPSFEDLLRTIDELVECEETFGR

[2] = tested on: Tyrosine-protein kinase ABL1 (Homo sapiens), P00519 [E255K]; assay: Inhibition of ABL1 E255K mutant at 1 uM
In short: (§1)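 Ambit KINOMEscan screen at a single concentration across a 250–400 kinase panel, recorded as percent inhibition. Selectivity was expressed as S(90), the fraction of kinases inhibited >90%.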

[3] = target: RAC-beta serine/threonine-protein kinase (Homo sapiens) (UniProt P31751); assay: Inhibition of AKT2 at 1 uM; in short: as §1
[4] = target: Serine/threonine-protein kinase B-raf (Homo sapiens) (UniProt P15056); assay: Inhibition of BRAF at 1 uM; in short: as §1
[5] = target: T2, Ephrin type-A receptor 3 (Homo sapiens) (UniProt P29320); assay: Inhibition of EPHA3 at 1 uM
T2 sequence (whole entry): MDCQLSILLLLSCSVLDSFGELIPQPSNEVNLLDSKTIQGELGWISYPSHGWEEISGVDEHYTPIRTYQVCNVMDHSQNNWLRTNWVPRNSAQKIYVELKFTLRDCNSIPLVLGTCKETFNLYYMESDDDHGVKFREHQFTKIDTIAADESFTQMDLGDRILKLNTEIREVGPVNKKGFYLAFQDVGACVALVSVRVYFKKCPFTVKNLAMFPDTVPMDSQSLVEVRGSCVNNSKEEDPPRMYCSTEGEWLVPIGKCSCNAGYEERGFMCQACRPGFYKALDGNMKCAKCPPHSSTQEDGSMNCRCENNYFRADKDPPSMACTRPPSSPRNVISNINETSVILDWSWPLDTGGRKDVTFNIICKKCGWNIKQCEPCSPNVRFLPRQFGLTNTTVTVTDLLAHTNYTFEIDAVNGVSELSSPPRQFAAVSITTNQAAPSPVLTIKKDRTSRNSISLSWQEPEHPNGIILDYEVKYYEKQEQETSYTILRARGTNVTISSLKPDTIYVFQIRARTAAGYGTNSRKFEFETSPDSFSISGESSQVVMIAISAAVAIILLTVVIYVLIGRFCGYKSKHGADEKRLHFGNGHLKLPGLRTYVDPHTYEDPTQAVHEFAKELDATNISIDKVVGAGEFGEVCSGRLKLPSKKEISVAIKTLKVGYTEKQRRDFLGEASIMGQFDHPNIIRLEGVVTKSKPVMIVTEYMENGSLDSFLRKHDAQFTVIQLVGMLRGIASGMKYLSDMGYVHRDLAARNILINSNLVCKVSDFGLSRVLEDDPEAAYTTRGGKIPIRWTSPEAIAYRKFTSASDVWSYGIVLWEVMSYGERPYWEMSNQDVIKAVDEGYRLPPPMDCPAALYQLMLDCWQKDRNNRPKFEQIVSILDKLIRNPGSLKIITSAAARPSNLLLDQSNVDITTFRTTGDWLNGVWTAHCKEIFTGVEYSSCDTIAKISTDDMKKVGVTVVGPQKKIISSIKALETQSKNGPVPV
In short: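 Single-concentration screen using Ambit Bioscience KINOMEscan technology across a panel of 250–400 kinases. Per-kinase inhibition from this screen was summarized as S(90), the fraction of kinases inhibited by more than 90%.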

[6] = target: Mitogen-activated protein kinase 4 (Homo sapiens) (UniProt P31152); assay: Inhibition of ERK4 at 1 uM
Mitogen-activated protein kinase 4 (Homo sapiens), sequence (P31152 whole entry): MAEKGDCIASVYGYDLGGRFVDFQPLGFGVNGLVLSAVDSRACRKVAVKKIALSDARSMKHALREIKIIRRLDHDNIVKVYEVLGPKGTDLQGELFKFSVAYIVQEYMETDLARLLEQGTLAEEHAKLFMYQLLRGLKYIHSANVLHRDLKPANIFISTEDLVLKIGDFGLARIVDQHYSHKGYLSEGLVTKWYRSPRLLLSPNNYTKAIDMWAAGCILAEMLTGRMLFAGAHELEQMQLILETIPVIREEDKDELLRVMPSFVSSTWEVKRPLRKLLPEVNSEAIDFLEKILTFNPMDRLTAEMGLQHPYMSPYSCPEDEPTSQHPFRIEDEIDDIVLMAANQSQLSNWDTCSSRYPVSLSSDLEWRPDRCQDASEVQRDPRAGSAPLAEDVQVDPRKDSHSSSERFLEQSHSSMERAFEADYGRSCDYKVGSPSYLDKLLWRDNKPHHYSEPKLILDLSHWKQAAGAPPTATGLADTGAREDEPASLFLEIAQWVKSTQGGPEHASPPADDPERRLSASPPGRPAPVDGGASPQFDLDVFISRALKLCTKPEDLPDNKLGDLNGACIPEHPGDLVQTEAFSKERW

Serine/threonine-protein kinase B-raf (Homo sapiens), sequence (P15056 whole entry): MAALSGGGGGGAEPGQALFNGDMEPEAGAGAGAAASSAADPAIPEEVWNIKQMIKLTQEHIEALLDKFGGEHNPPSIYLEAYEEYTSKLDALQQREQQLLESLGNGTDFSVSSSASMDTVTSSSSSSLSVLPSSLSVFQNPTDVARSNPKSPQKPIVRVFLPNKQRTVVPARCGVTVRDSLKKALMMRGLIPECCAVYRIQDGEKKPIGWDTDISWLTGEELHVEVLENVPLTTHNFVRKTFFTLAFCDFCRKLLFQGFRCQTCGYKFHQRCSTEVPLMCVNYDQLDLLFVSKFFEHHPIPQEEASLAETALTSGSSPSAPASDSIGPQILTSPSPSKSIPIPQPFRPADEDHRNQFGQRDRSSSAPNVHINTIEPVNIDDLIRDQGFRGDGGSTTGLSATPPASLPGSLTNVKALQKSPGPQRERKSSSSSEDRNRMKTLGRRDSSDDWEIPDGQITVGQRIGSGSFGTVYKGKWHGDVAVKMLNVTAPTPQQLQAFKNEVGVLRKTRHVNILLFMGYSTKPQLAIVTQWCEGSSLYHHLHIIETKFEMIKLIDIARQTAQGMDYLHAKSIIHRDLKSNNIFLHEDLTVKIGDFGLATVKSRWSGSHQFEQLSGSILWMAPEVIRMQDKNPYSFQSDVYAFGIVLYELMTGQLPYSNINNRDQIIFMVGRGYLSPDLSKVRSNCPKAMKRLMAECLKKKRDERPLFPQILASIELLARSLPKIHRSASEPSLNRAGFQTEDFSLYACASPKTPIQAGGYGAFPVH
RAC-beta serine/threonine-protein kinase (Homo sapiens), sequence (P31751 whole entry): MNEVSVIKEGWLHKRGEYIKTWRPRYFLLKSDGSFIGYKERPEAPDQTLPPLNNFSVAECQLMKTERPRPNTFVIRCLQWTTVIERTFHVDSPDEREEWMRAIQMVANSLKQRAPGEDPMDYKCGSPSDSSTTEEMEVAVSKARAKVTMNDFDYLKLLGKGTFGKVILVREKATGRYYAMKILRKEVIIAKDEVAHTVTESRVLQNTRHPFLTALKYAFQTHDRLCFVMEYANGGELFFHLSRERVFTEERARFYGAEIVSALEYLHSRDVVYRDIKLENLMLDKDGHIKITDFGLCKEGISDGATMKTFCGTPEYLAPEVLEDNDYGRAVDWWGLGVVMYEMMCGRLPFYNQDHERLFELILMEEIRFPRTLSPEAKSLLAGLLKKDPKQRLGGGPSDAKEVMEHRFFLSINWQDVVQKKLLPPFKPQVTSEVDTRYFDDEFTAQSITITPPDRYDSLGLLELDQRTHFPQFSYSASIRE
Tyrosine-protein kinase ABL1 (Homo sapiens), P00519 [E255K], sequence (P00519 whole entry E255K): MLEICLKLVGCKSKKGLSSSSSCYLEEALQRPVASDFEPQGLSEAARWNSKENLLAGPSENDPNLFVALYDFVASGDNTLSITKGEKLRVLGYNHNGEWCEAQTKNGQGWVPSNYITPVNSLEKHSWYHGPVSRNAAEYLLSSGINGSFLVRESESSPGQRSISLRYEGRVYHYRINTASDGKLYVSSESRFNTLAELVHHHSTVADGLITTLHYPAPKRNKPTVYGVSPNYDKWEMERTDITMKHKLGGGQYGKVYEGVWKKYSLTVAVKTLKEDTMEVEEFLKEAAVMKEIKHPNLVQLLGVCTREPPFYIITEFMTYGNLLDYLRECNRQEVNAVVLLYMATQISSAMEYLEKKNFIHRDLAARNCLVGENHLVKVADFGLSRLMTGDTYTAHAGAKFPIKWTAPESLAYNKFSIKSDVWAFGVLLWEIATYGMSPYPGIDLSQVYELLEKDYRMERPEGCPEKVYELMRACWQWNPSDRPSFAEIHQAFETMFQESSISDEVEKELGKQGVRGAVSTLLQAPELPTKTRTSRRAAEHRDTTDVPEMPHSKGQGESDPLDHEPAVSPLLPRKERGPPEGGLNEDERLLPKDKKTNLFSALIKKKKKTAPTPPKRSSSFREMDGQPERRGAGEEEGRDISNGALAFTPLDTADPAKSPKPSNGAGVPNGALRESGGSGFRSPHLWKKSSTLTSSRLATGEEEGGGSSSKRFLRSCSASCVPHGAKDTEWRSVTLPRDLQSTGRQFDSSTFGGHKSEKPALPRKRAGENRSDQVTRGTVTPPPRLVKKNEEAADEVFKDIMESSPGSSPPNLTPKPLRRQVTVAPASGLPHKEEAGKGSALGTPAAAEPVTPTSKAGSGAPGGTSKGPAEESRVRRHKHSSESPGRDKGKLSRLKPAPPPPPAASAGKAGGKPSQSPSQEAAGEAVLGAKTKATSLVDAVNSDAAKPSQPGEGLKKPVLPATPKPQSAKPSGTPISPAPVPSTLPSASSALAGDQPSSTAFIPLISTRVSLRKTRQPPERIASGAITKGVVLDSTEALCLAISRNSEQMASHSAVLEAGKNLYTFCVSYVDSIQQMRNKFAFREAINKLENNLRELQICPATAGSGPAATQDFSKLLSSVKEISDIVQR

| Compound | inhibition [1] | inhibition [2] | inhibition [3] | inhibition [4] | inhibition [5] | inhibition [6] |
| --- | --- | --- | --- | --- | --- | --- |
| CN1CCN(c2ccc(-c3cnc4c(c3)N(Cc3cc(Cl)ccc3Cl)CCN4)cn2)CC1 | < 50% | < 50% | < 50% | < 50% | < 50% | < 50% |
| CN1CCN(c2ccc(-c3cnc4c(c3)N(Cc3cc(Cl)ccc3C(F)(F)F)CCN4)cn2)CC1 | < 50% | < 50% | < 50% | < 50% | < 50% | < 50% |
| CN1CCN(c2ccc(-c3cnc4c(c3)N(Cc3c(F)ccc(F)c3Cl)CCN4)cn2)CC1 | < 50% | 70% | < 50% | < 50% | < 50% | < 50% |
| O=C(c1ccc(-c2cnc3c(c2)N(Cc2cc(Cl)ccc2C(F)(F)F)CCN3)cc1)N1CCC(N2CCCC2)CC1 | – | < 50% | < 50% | < 50% | < 50% | – |
| COC1CCN(C(=O)c2ccc(-c3cnc4c(c3)N(Cc3cc(Cl)ccc3C(F)(F)F)CCN4)cc2)CC1 | – | < 50% | < 50% | < 50% | < 50% | – |
| FC(F)(F)c1ccc(Cl)cc1CN1CCNc2ncc(-c3ccnc(N4CCNCC4)c3)cc21 | < 50% | < 50% | < 50% | < 50% | < 50% | < 50% |
| CN1CCN(c2ccc(-c3cnc4c(c3)N(Cc3cc(F)ccc3F)CCN4)cn2)CC1 | < 50% | < 50% | < 50% | < 50% | < 50% | < 50% |
| O=C(c1ccc(-c2cnc3c(c2)N(Cc2cc(Cl)ccc2C(F)(F)F)CCN3)cc1)N1CCCCC1 | – | < 50% | < 50% | < 50% | < 50% | – |
| CC(=O)N1CCN(c2cc(-c3cnc4c(c3)N(Cc3cc(Cl)ccc3C(F)(F)F)CCN4)ccn2)CC1 | < 50% | < 50% | < 50% | < 50% | < 50% | < 50% |
| O=C(O)c1ccc(-c2cnc3c(c2)N(Cc2cc(Cl)ccc2C(F)(F)F)CCN3)cc1 | – | < 50% | < 50% | < 50% | < 50% | – |
